Test results as given in publication PMC9291769 (Chemmedchem, 2021).
“And” between values parts separate entries of the source, which are not always exact repeats. Equal entries are not always repeated.

Tests used:
A375 cells = experiment: MTT cell viability assay; format: cell-based, human; conditions: 48 h
How it was run: (§1)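 A375 cells were kept in high-glucose DMEM with 10% heat-inactivated FBS, 2 mM L-glutamine and pen/strep. Cells were seeded at 0.5×10^5/well and exposed to 10 µM test compound for 48 h at 37 °C, 5% CO₂, then given MTT. Viability = 100(x−y)/(z−y), where x, y and z are absorbance of treated, resting and untreated cells. Mean ± SD, ≥3 experiments in triplicate.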

IDO1 = IDO1 (Homo sapiens, UniProt P14902); experiment: Cellular IDO1 inhibition; format: cell-based; conditions: A375 cell line, IFN-γ, 48 h; for IDO cellular assay inhibition [%] @ 10 μM±SD: L-Kyn by HPLC; for IC50: IC50±SD [μM]
How it was run: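 A375 cells (0.5×10^5/well) were grown overnight, then given test compound (serial dilutions 0.01–30 µM, or single 10 µM) with human IFN-γ (500 U/mL final) and 0.1% DMSO for 48 h. Medium was deproteinized with 20% CCl₃COOH. L-Kyn was quantified by C18 HPLC at 330 nm against a calibration curve; % inhibition was taken versus basal levels. IC50s came from concentration-response curves, ≥3 experiments in triplicate.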

MTT cell viability assay = format: cell-based, human; conditions: human, A375 cells, Cell viability [%] @ 10 μM±SD
How it was run: as §1

TDO (P1.TDO) = TDO (P1.TDO) (Homo sapiens, UniProt P48775); experiment: IDO1 and TDO selectivity assay, P1.TDO cells; format: cell-based; conditions: 10 μM, 16 h
How it was run: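 Mouse mastocytoma P815-derived P1.HTR cells, stably electroporated with a human TDO plasmid and selected in puromycin, grown in IMDM with 1 mM glutamine and penicillin/streptomycin, used at ≤10th passage. Cells incubated 16 h with 10 μM test compound; DMSO vehicle as control. Supernatant L-Kyn measured by HPLC-UV (C18 column) against a calibration curve, detection limit 0.05 μM. Triplicate.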

[1] = In vitro metabolic stability in rat liver S9 fraction; format: in vitro ADME; conditions: rat liver S9 with NADPH, 5 μM substrate, 37 °C
How it was run: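 Pooled male Sprague Dawley rat liver S9 (1.5 mg/mL final protein) was used in 50 mM Tris pH 7.4 with 3.3 mM MgCl₂, 1.3 mM β-NADP, 3.3 mM glucose 6-phosphate, 0.4 U/mL G6PDH and 1% acetonitrile. Test compound was 5 µM, shaken 60 min at 37 °C. Controls lacked S9 or cofactors. Reactions were stopped with ice-cold acetonitrile and centrifuged; residual substrate was measured.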

holo-IDO1 = holo-IDO1 (Homo sapiens, UniProt P14902); experiment: Heme detection; format: binding; conditions: 1 μM holo-IDO1, 120 min, 37 °C; VS9 different concentrations, epacadostat 20 μM
How it was run: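 1 µM holo-IDO1 in 100 mM potassium phosphate (pH 7.2) with 1 mM CHAPS was incubated with varying test-compound concentrations, or 20 µM reference inhibitor, for 120 min at 37 °C. Samples were diluted 100-fold, and free heme was measured with a hemin detection kit at 570 nm. Values are relative to untreated, mean of n=3 ± SD.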

[2] = biological target: recombinant form of human IDO1 (rhIDO1) (Homo sapiens, UniProt P14902); experiment: rhIDO1 enzymatic assay; format: biochemical; conditions: read-out: rhIDO1 inhibition
How it was run: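 Recombinant human IDO1 inhibitor-screening kit: 10 µM test compound in complete reaction buffer, 45 min at 37 °C. Stopped with 30% (w/v) CCl₃COOH, heated 50 °C for 15 min and centrifuged. Supernatant was mixed 1:1 with 2% p-dimethylaminobenzaldehyde in acetic acid, and kynurenine pigment read at 490 nm. The kit's positive inhibition control was included. Mean ± SEM, three experiments in triplicate.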

[3] = test system: CYP (aminopyrine N-demethylase activity); experiment: CYP inhibition: aminopyrine N-demethylase assay in rat liver microsomes; format: in vitro ADME; conditions: rat liver microsomes, 1, 10 and 100 μM
How it was run: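 Aminopyrine N-demethylation by rat liver microsomes, with inhibition read as the […] after aminopyrine incubation. Ketoconazole served as the reference CYP inhibitor.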

Sequence of IDO1 (P14902 whole entry): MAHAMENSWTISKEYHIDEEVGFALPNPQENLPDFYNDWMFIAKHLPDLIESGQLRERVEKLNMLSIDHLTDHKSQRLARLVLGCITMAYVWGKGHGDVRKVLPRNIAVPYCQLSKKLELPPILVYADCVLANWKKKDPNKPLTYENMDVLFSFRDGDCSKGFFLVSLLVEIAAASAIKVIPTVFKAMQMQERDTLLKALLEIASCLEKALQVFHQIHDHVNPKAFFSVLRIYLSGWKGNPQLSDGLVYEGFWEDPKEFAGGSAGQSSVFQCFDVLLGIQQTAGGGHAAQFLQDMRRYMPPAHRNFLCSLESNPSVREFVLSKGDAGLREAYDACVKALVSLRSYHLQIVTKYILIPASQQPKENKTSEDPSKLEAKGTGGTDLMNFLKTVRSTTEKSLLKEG
Sequence of TDO (P1.TDO) (P48775 whole entry): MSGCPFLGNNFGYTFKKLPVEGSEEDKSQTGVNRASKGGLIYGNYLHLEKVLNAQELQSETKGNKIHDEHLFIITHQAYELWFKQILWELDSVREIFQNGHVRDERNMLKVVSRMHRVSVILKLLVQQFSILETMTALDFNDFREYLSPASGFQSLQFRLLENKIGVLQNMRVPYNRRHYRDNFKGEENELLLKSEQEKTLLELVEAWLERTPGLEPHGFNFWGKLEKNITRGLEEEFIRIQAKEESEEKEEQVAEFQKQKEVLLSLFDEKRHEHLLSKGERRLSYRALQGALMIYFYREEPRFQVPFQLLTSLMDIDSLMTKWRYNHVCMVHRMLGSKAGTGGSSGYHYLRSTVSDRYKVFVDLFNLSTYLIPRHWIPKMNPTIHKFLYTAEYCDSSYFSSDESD
Sequence of holo-IDO1 (P14902 whole entry): as the sequence (P14902 whole entry) above
Sequence of recombinant form of human IDO1 (rhIDO1) (P14902 whole entry): as above

Row | Compound | Cell viability [%] @ 10 μM±SD (A375 cells) [%] | IDO cellular assay inhibition [%] @ 10 μM±SD (IDO1) [%] | viability at 48 h, 10 μM (MTT cell viability assay) [%] | Kyn levels in P1.TDO cells (TDO (P1.TDO)) | Residual peak area after RLS9 incubation (60 min) [1] | levels of free heme after incubation with IDO1 (holo-IDO1) | inhibition at 10 µM [2] [%] | IC50 (IDO1) | CYP inhibition (aminopyrine N-demethylase activity) [3]
1 | 2‐Methyl‐3‐((pyridin‐3‐ylmethyl)amino)‐N‐((6‐(trifluoromethyl)‐[1,2,4]triazolo[4,3‐a]pyridin‐3‐yl)methyl)benzamide [Compound 11] | 91±12.7 | 22±5 |  |  |  |  |  |  | 
2 | O=C(NCc1nnc2ccc(C(F)(F)F)cn12)c1cccc2cn[nH]c12 [Compound 2, N‐((6‐(Trifluoromethyl)‐[1,2,4]triazolo[4,3‐a]pyridin‐3‐yl)methyl)‐1H‐indazole‐7‐carboxamide] | 87±18.3 | 42±9 | 91 ± 9.9 | not able to induce a reduction of Kyn levels in P1.TDO | higher than 99% | did not increase the levels of free heme | 54.6 ± 3.1 | 2.6 µM and 2.8 µM | 
3 | Cc1ccc(-c2ccc(F)c(C(=O)NCc3nnc4ccc(C(F)(F)F)cn34)c2)cc1C [Compound 24, 4‐Fluoro‐3′,4′‐dimethyl‐N‐((6‐(trifluoromethyl)‐[1,2,4]triazolo[4,3‐a]pyridin‐3‐yl)methyl)‐[1,1′‐biphenyl]‐3‐carboxamide] |  |  | 95 ± 7.2 | not able to induce a reduction of Kyn levels in P1.TDO | higher than 99% |  |  | 2 ± 0.3 µM | 
4 | COc1ccc(-c2ccc(F)c(C(=O)NCc3nnc4ccc(C(F)(F)F)cn34)c2)cc1OC [Compound 25, 4‐Fluoro‐3′,4′‐dimethoxy‐N‐((6‐(trifluoromethyl)‐[1,2,4]triazolo[4,3‐a]pyridin‐3‐yl)methyl)‐[1,1′‐biphenyl]‐3‐carboxamide] |  |  | 94 ± 2.1 | not able to induce a reduction of Kyn levels in P1.TDO | higher than 99% |  |  | 1.4 ± 0.5 µM | low inhibition at 10 and 100 μM
5 | O=C(NCc1nnc2ccc3ccccc3n12)c1cccc2cn[nH]c12 [Compound 37, N‐([1,2,4]Triazolo[4,3‐a]quinolin‐1‐ylmethyl)‐1H‐indazole‐7‐carboxamide] |  |  | 100 ± 4.1 |  |  |  |  | 6.9 ± 0.8 µM | 
6 | O=C(NCc1nnc2ccc3ccccc3n12)c1ccc(O)c(Br)c1 [Compound 38, N‐([1,2,4]Triazolo[4,3‐a]quinolin‐1‐ylmethyl)‐3‐bromo‐4‐hydroxybenzamide] |  |  | 95 ± 7.1 | not able to induce a reduction of Kyn levels in P1.TDO |  |  |  | 0.9 ± 0.02 µM | did not significantly inhibit CYP at the tested concentrations
7 | COc1cc(C)c(C(=O)NCc2nnc3ccc4ccccc4n23)c(C)c1 [Compound 39, N‐([1,2,4]Triazolo[4,3‐a]quinolin‐1‐ylmethyl)‐4‐methoxy‐2,6‐dimethylbenzamide] |  |  | 94 ± 6.3 | not able to induce a reduction of Kyn levels in P1.TDO | higher than 99% |  |  | 1.8 ± 0.2 µM | 
8 | COc1ccc(-c2ccc(F)c(C(=O)NCc3nnc4ccc5ccccc5n34)c2)cc1 [Compound 40, N‐([1,2,4]triazolo[4,3‐a]quinolin‐1‐ylmethyl)‐4‐fluoro‐4′‐methoxy‐[1,1′‐biphenyl]‐3‐carboxamide] |  |  | 97 ± 3.8 |  | higher than 99% |  |  | 3.4 ± 0.3 µM | 
9 | NS(=O)(=O)NCCNc1nonc1C(=NO)Nc1ccc(F)c(Br)c1 [epacadostat, reference compound] |  |  |  |  |  | did not increase the levels of free heme |  |  | 
10 | CC(=O)N1CCN(c2ccc(OCC3COC(Cn4ccnc4)(c4ccc(Cl)cc4Cl)O3)cc2)CC1 (stereo not drawn) [ketoconazole, reference compound] |  |  |  |  |  |  |  |  | strong inhibition of CYP
11 | N‐((6‐(Trifluoromethyl)‐[1,2,4]triazolo[4,3‐a]pyridin‐3‐yl)methyl)‐9H‐fluorene‐4‐carboxamide [Compound 10] | 90±14.8 | 34±1 |  |  |  |  |  |  | 
